Data from paper PMC11077555 (Chemical Science, 2024).
Values joined by “and” are separate entries in the source; they are usually repeats but may differ in a detail not shown here. Identical values can stand only once. Each block holds one compound with its values, some of them ahead of it.

Tests used:
human recombinant PSMA = human recombinant PSMA (Homo sapiens, UniProt Q04609); test: Fluorescence polarization; type: binding
human recombinant GCPIII = human recombinant GCPIII (Homo sapiens, UniProt Q9Y3Q0); test: Fluorescence polarization; type: binding; conditions: for fold selectivity (fold higher dissociation constant towards GCPIII): compared to the original HIT3; for Kd: KD,GCPIII; for Kd / affinity against GCPIII (in words): off-DNA FP
Chain of human recombinant GCPIII (Q9Y3Q0 whole entry): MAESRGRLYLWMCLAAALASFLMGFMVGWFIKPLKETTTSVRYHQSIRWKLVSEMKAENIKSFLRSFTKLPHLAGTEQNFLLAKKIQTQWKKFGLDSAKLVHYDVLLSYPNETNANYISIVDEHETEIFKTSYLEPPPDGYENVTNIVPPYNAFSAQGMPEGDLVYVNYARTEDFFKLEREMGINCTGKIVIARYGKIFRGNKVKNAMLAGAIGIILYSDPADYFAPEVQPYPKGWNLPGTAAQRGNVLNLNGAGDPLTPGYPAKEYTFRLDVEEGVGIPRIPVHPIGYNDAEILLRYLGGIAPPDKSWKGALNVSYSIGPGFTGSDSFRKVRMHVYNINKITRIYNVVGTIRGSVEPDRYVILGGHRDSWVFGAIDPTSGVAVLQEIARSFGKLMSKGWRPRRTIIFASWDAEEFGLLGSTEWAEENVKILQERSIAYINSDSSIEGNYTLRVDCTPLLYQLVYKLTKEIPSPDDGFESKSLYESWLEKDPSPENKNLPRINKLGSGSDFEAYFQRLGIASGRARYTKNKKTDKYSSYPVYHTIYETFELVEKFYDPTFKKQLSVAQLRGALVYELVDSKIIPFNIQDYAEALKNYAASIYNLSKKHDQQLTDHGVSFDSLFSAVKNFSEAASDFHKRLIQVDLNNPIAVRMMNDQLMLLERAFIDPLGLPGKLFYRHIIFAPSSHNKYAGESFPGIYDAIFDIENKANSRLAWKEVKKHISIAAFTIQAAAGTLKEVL

LNCaP cells = test: Flow cytometry on LNCaP cells; type: cell-based; conditions: HT1080.wt as reference
Outline: (§1)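 Fluorescein-conjugated test compounds were incubated with PSMA-positive cells (HT1080.hPSMA, LNCaP), with PSMA-negative HT1080.wt cells as reference. Cell-bound fluorescence was measured by flow cytometry to assess recognition of PSMA in a native cellular environment.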

HT1080.hPSMA cells = test: Flow cytometry on HT1080.hPSMA cells; type: cell-based, human; conditions: HT1080.hPSMA vs HT1080.wt; fluorescein-labelled compounds 50-250 nM
Outline: as §1

[1] = in combination with best standard of care; cited from earlier work
HT1080.hPSMA tumors = test: Quantitative in vivo biodistribution in tumor-bearing mice; design: species or system BALB/c nude mice; conditions: 2 h after i.v., n = 3
PSMA = conditions: read-out: IC50,PSMA; cited from earlier work

Chain of human recombinant PSMA (Q04609 whole entry): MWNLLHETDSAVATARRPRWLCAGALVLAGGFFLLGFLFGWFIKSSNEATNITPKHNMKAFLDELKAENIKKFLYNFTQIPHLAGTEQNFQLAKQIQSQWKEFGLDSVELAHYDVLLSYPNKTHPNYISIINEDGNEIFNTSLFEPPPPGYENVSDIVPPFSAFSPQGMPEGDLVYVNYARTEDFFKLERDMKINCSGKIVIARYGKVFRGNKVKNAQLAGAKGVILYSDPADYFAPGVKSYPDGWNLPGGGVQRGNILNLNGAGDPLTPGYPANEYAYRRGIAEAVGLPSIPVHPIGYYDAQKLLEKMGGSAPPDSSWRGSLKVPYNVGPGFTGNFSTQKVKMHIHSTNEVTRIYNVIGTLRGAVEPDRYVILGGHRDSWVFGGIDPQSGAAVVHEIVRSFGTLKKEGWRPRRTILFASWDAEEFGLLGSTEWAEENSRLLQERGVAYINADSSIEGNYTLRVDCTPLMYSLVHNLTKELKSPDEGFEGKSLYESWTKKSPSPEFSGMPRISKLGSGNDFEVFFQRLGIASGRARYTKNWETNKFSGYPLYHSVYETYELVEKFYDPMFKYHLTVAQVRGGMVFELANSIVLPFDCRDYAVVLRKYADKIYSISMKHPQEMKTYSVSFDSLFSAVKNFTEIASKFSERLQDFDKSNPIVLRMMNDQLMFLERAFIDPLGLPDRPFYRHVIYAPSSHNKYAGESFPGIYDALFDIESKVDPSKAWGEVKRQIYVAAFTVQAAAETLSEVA

Compound: O=C(O)CC[C@H](NC(=O)N[C@@H](CCC(=O)NCCOCCOCCNC(=S)Nc1ccc2c(c1)C(=O)OC21c2ccc(O)cc2Oc2cc(O)ccc21)C(=O)O)C(=O)O [Compound 12]
binding to PSMA on cells, fluorescence shift by flow cytometry (LNCaP cells): avidly bound to PSMA | binding to PSMA on cells, fluorescence shift by flow cytometry (HT1080.hPSMA cells): avidly bound to PSMA

Compound: N#Cc1cccc(C[C@H](NC(=O)c2nn(-c3ccccc3)c(=O)[nH]c2=O)C(=O)N[C@@H](Cc2ccc(CP(=O)(O)O)cc2)C(=O)N[C@@H](CCCCNC(=S)Nc2ccc3c(c2)C(=O)OC32c3ccc(O)cc3Oc3cc(O)ccc32)C(=O)O)c1 [Compound 1]
Kd (human recombinant PSMA): 260 ± 5 nM | Kd (human recombinant GCPIII): 600 ± 3 nM

Compound: O=C([O-])CN1CCN(CC(=O)[O-])CCN(CC(=O)NCC2CCC(C(=O)N[C@@H](Cc3ccc4ccccc4c3)C(=O)NCCCC[C@H](NC(=O)N[C@@H](CCC(=O)O)C(=O)O)C(=O)O)CC2)CCN(CC(=O)[O-])CC1.[177Lu+3] (stereo partly shown) [Pluvicto™]
overall response rate [1]: 30% | overall survival [1]: 15.3 months | Tumor (HT1080.hPSMA) uptake (HT1080.hPSMA tumors; 18: 1 nmol/mouse, Pluvicto 0.5 nmol/mouse, 1 MBq): 32.4 %ID/g | Kidney uptake (HT1080.hPSMA tumors): 2.16 %ID/g | Tumor-to-organ ratio, Blood (T : B) (HT1080.hPSMA tumors): 2079

Compound: O=C(CCNS(=O)(=O)c1ccc2ccccc2c1)N[C@H]1C[C@H](C(=O)O)N(C(=O)c2nn(-c3ccccc3)c(=O)[nH]c2=O)C1 [HIT2]
binding to PSMA on cells, fluorescence shift by flow cytometry (HT1080.hPSMA cells): not able to interact with PSMA on tumor cells

Compound: O=C(O)CNC(=O)c1cc(CNC(=O)c2ccc(CNC(=O)[C@H]3C[C@H](NC(=O)CCNS(=O)(=O)c4ccc5ccccc5c4)CN3C(=O)c3nn(-c4ccccc4)c(=O)[nH]c3=O)cc2)cc(OCC(=O)N[C@@H](CCCCNC(=S)Nc2ccc3c(c2)C(=O)OC32c3ccc(O)cc3Oc3cc(O)ccc32)C(=O)O)c1 [Compound 5]
affinity against GCPIII (in words) (human recombinant GCPIII): no measurable affinity was detected

Further lines, with some results ahead:

Kd (human recombinant PSMA): 1.3 ± 0.7 nM | fold selectivity (fold higher dissociation constant towards GCPIII) (human recombinant GCPIII): ~40 fold
Compound: C#CC[C@@H](NC(=O)[C@@H]1C[C@@H](C2CCCCC2)CN1C(=O)CSC1CCN(C(=O)CC[C@H](NC(=O)N[C@@H](CCC(=O)O)C(=O)O)C(=O)O)CC1)C(=O)NCCOCCOCCNC(=S)Nc1ccc2c(c1)C(=O)OC21c2ccc(O)cc2Oc2cc(O)ccc21 [Compound 10]

affinity against GCPIII (in words) (human recombinant GCPIII): no measurable affinity was detected
Compound: O=C(CCNS(=O)(=O)c1ccc2ccccc2c1)N[C@H]1C[C@H](C(=O)N[C@@H](CCCCNC(=S)Nc2ccc3c(c2)C(=O)OC32c3ccc(O)cc3Oc3cc(O)ccc32)C(=O)O)N(C(=O)c2nn(-c3ccccc3)c(=O)[nH]c2=O)C1 [Compound 6]

affinity against GCPIII (in words) (human recombinant GCPIII): no measurable affinity was detected
Compound: O=C(O)CNC(=O)c1cc(CNC(=O)c2ccc(CNC(=O)[C@H]3C[C@H](NC(=O)CCNS(=O)(=O)c4ccc5ccccc5c4)CN3C(=O)c3nn(-c4ccccc4)c(=O)[nH]c3=O)cc2)cc(OCC(=O)NCCOCCOCCNC(=S)Nc2ccc3c(c2)C(=O)OC32c3ccc(O)cc3Oc3cc(O)ccc32)c1 [Compound 7]

Kd (human recombinant PSMA): > 10000 nM | affinity against GCPIII (in words) (human recombinant GCPIII): no measurable affinity was detected
Compound: O=C(CCNS(=O)(=O)c1ccc2ccccc2c1)N[C@H]1C[C@H](C(=O)NCCOCCOCCNC(=S)Nc2ccc3c(c2)C(=O)OC32c3ccc(O)cc3Oc3cc(O)ccc32)N(C(=O)c2nn(-c3ccccc3)c(=O)[nH]c2=O)C1 [Compound 8, (2R,4S) -N-(2-(2-(2-(3-(3',6'-dihydroxy-3-oxo-3H-spiro[isobenzofuran-1,9'-xanthen]-5-yl)thioureido)ethoxy)ethoxy)ethyl)-1-(3,5-dioxo-2-phenyl-2,3,4,5-tetrahydro-1,2,4-triazine-6-carbonyl)-4-(3-(naphthalene-2-sulfonamido)propanamido)pyrrolidine-2-carboxamide]

Kd (human recombinant PSMA): 1 nM | Kd (human recombinant GCPIII): 1.2 nM and 1 nM
Compound: O=C(O)CC[C@H](NC(=O)N[C@@H](CCC(=O)O)C(=O)O)C(=O)O [HIT3, (2S,2′S)-2,2′-(carbonyldiimino)dipentanedioic acid, reference compound]
IC50 (PSMA): 47 nM

Kd (human recombinant PSMA): 0.9 ± 0.5 nM | fold selectivity (fold higher dissociation constant towards GCPIII) (human recombinant GCPIII): ~40 fold
Compound: C#CC[C@H](NC(=O)[C@@H]1C[C@@H](C2CCCCC2)CN1C(=O)CSC1CCN(C(=O)CC[C@H](NC(=O)N[C@@H](CCC(=O)O)C(=O)O)C(=O)O)CC1)C(=O)NCCOCCOCCNC(=S)Nc1ccc2c(c1)C(=O)OC21c2ccc(O)cc2Oc2cc(O)ccc21 [Compound 9]
